{"source": "ChEMBL document CHEMBL1275527", "about": "“A nonsense mutation in the ERG6 gene leads to reduced susceptibility to polyenes in a clinical isolate of Candida glabrata” (2008)", "key": {"Nakaseomyces glabratus [1]": {"system": "Nakaseomyces glabratus", "experiment": "Antifungal activity against Candida glabrata isolate 21230C by disk diffusion method", "assay_type": "functional", "in_short": "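The strain is the ura3 derivative of clinical isolate 21230 complemented with a centromeric plasmid carrying wild-type ERG6, tested as for the parent isolate. Isolates were maintained on YEPD agar.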"}, "Nakaseomyces glabratus [2]": {"system": "Nakaseomyces glabratus", "experiment": "Antifungal activity against wild-type Candida glabrata isolate 21231 by Etest method", "assay_type": "functional"}, "Nakaseomyces glabratus [3]": {"system": "Nakaseomyces glabratus", "experiment": "Antifungal activity against Candida glabrata isolate 21230 with silent mutations in ERG4, ERG5 genes and nonsense mutation in ERG6 gene by disk diffusion method", "assay_type": "functional"}, "Nakaseomyces glabratus [4]": {"system": "Nakaseomyces glabratus", "experiment": "Antifungal activity against wild-type Candida glabrata isolate 21231 by disk diffusion method", "assay_type": "functional"}, "Nakaseomyces glabratus [5]": {"system": "Nakaseomyces glabratus", "experiment": "Antifungal activity against Candida glabrata isolate 21230 with silent mutation in ERG4, ERG5 genes and nonsense mutation in ERG6 gene by Etest method", "assay_type": "functional"}, "Nakaseomyces glabratus [6]": {"system": "Nakaseomyces glabratus", "experiment": "Antifungal activity against Candida glabrata isolate 21229 with missense mutation in ERG6 gene at 2 mM", "assay_type": "functional, organism-based", "in_short": "(§1)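 Compound incorporated at 2 mM into YEPD agar. Cell suspensions at 10^7 down to 10^3 cells per ml were spotted at 10 µl each, dried and incubated 48 h at 37°C. Growth was compared with spots on YEPD agar without inhibitor.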"}, "Nakaseomyces glabratus [7]": {"system": "Nakaseomyces glabratus", "experiment": "Antifungal activity against Candida glabrata isolate 21230 at 2 mM", "assay_type": "functional, organism-based", "in_short": "as §1"}}, "note": "Active and inactive are the calls of the source. The calls are words filed in the database; no cut-off is given here.", "data": [{"molecule": "C[C@@H]1[C@H](O)[C@@H](C)/C=C/C=C/C=C/C=C/C=C/C=C/C=C/[C@H](O[C@@H]2O[C@H](C)[C@@H](O)[C@H](N)[C@@H]2O)C[C@@H]2O[C@](O)(C[C@@H](O)C[C@@H](O)[C@H](O)CC[C@@H](O)C[C@@H](O)CC(=O)O[C@H]1C)C[C@H](O)[C@H]2C(=O)O", "note": "[AMPHOTERICIN B]", "values": [{"measurement": "inhibition zone (IZ)", "setting": "Nakaseomyces glabratus [1]", "value": 29, "unit": "mm"}, {"measurement": "MIC", "setting": "Nakaseomyces glabratus [2]", "value": 0.047, "unit": "µg/mL"}, {"measurement": "inhibition zone (IZ)", "setting": "Nakaseomyces glabratus [3]", "value": 13, "unit": "mm"}, {"measurement": "inhibition zone (IZ)", "setting": "Nakaseomyces glabratus [4]", "value": 27, "unit": "mm"}, {"measurement": "MIC", "setting": "Nakaseomyces glabratus [5]", "value": 0.125, "unit": "µg/mL"}]}, {"molecule": "C[C@@H](c1ncncc1F)[C@](O)(Cn1cncn1)c1ccc(F)cc1F", "note": "[VORICONAZOLE]", "values": [{"measurement": "inhibition zone (IZ)", "setting": "Nakaseomyces glabratus [3]", "value": 39, "unit": "mm"}, {"measurement": "inhibition zone (IZ)", "setting": "Nakaseomyces glabratus [4]", "value": 30, "unit": "mm"}]}, {"molecule": "OC(Cn1cncn1)(Cn1cncn1)c1ccc(F)cc1F", "note": "[FLUCONAZOLE]", "values": [{"measurement": "MIC", "setting": "Nakaseomyces glabratus [2]", "value": 6, "unit": "µg/mL"}, {"measurement": "inhibition zone (IZ)", "setting": "Nakaseomyces glabratus [3]", "value": 29, "unit": "mm"}, {"measurement": "inhibition zone (IZ)", "setting": "Nakaseomyces glabratus [4]", "value": 21, "unit": "mm"}, {"measurement": "MIC", "setting": "Nakaseomyces glabratus [5]", "value": 1, "unit": "µg/mL"}]}, {"molecule": "Cn1c(=O)c2c(ncn2C)n(C)c1=O", "values": [{"measurement": "Activity", "setting": "Nakaseomyces glabratus [6]", "value": "Active"}, {"measurement": "Activity", "setting": "Nakaseomyces glabratus [7]", "value": "Active"}]}, {"molecule": "Clc1ccc(COC(Cn2ccnc2)c2ccc(Cl)cc2Cl)c(Cl)c1", "note": "(stereo not drawn) [MICONAZOLE]", "values": [{"measurement": "inhibition zone (IZ)", "setting": "Nakaseomyces glabratus [3]", "value": 29, "unit": "mm"}, {"measurement": "inhibition zone (IZ)", "setting": "Nakaseomyces glabratus [4]", "value": 21, "unit": "mm"}]}, {"molecule": "Clc1ccc(COC(Cn2ccnc2)c2ccc(Cl)cc2Cl)cc1", "note": "(stereo not drawn) [ECONAZOLE]", "values": [{"measurement": "inhibition zone (IZ)", "setting": "Nakaseomyces glabratus [3]", "value": 35, "unit": "mm"}, {"measurement": "inhibition zone (IZ)", "setting": "Nakaseomyces glabratus [4]", "value": 25, "unit": "mm"}]}, {"molecule": "NYSTATIN", "values": [{"measurement": "inhibition zone (IZ)", "setting": "Nakaseomyces glabratus [3]", "value": 19, "unit": "mm"}, {"measurement": "inhibition zone (IZ)", "setting": "Nakaseomyces glabratus [4]", "value": 31, "unit": "mm"}]}, {"molecule": "CC(=O)N1CCN(c2ccc(OCC3COC(Cn4ccnc4)(c4ccc(Cl)cc4Cl)O3)cc2)CC1", "note": "(stereo not drawn) [KETOCONAZOLE]", "values": [{"measurement": "MIC", "setting": "Nakaseomyces glabratus [2]", "value": 0.19, "unit": "µg/mL"}, {"measurement": "inhibition zone (IZ)", "setting": "Nakaseomyces glabratus [3]", "value": 43, "unit": "mm"}, {"measurement": "inhibition zone (IZ)", "setting": "Nakaseomyces glabratus [4]", "value": 33, "unit": "mm"}, {"measurement": "MIC", "setting": "Nakaseomyces glabratus [5]", "value": 0.064, "unit": "µg/mL"}]}]}
